This is an account of results in ChEMBL document CHEMBL3399994, “Improving both aqueous solubility and anti-cancer activity by assessing progressive lead optimization libraries” (Bioorg Med Chem Lett, 2015).

≈ marks a conversion by molar mass, not a printed value.

Series [1] is described as follows: Cytotoxicity against human H460 cells assessed as cell viability at 10 uM after 48 hrs by SRB assay. Type of series: functional. As to conditions: NCI-H460, 48 h, read-out: Activity. In a few lines: (§1)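 Single-concentration screen at 10 µM in normal human fibroblasts, NSCLC H460 cells and their drug-resistant H460_TaxR variant. Viability was read out by sulforhodamine B (SRB) staining and expressed relative to DMSO-treated cells, set as 100%.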
Background: Sulforhodamine B stains cellular protein and so reports cell mass.

Series [2] can be described thus: Cytotoxicity against human H460 cells after 48 hrs by SRB assay. Type of series: functional, cell-based. As to conditions: NCI-H460, 48 h.
Series [3] can be described thus: Cytotoxicity against human NHFB cells assessed as cell viability at 10 uM after 48 hrs by SRB assay. Type of series: cell-based. The settings on record: read-out: Activity. In a few lines:
as §1

Series [4] can be described thus: Solubility in pH 7.4 buffer after 18 hrs by UV spectroscopy based microSol assay. Type of series: physicochemical. As to conditions: for solubility: buffer, pH 7.4, 18 h; for solubility at 18 h: pH 7.4 buffer, pH 7.4.
Series [5] is described as follows: Cytotoxicity against human H460/TaxR cells after 48 hrs by SRB assay. The format is functional, cell-based.
Series [6] is described as follows: Cytotoxicity against human NHFB cells after 48 hrs by SRB assay. The format is cell-based.
Series [7] can be described thus: Cytotoxicity against human H460/TaxR cells assessed as cell viability at 10 uM after 48 hrs by SRB assay. The format is functional. As to conditions: read-out: Activity. The method in brief:
as §1

On to `CN(C)c1ccc(/C=C2/SC(=Nc3ccccc3)NC2=O)cc1`, for which the results for the viability at 10 µM in series [1] and in series [7] were 19.8% and 29.4%, respectively. Also, the EC50 (usually the midpoint of the concentration-response curve) in series [2] was 0.72 µM; in series [5], 0.98 µM; in series [6], over 100 µM. Further, in series [3], the viability at 48 h, 10 µM came out at 68.3%. Further, in series [4], the solubility (commonly the concentration that dissolves in the medium under given conditions) is 0.1 µg/mL (≈ 0.309 µM).
`CN(C)c1ccc(/C=C2/SC(=Nc3ccc(O)cc3)NC2=O)cc1`: the figures for the viability at 10 µM in series [1] and in series [7] were 94.4% and 47.9%, respectively. The viability at 48 h, 10 µM in series [3] turned out to be 96.5%. For the same compound, the solubility at 18 h in series [4] stood at 0.01 µg/mL (≈ 0.0295 µM).
The like results for `Cc1ccccc1/N=C1\NC(=O)/C(=C\c2ccc(N(C)C)cc2)S1` were, in that order, 17.6%, 41%, 86.5% and 0.27 µg/mL (≈ 0.8 µM).
The like results for `CN(C)c1ccc(/C=C2/SC(=Nc3ccccc3Cl)NC2=O)cc1` were, in that order, 8.82%, 39.3%, over 100% and 0.02 µg/mL (≈ 0.0559 µM).
On to `O=C1N=C(Nc2ccccc2)S/C1=C/c1ccc(N2CCNCC2)cc1`, for which the results for the viability at 10 µM in series [1] and in series [7] were over 100% and 89.3%, respectively. Moreover, the half-maximal effective concentration (EC50) in series [2], in series [5] and in series [6] was over 100 µM each time. The viability at 48 h, 10 µM in series [3] stood at 97%. This compound had a solubility in series [4] of 1.68 µg/mL (≈ 4.61 µM).
Consider `CCN(CC)c1ccc(/C=C2/SC(Nc3ccccc3)=NC2=O)cc1`, for which the viability at 10 µM was 19.5% in series [1] and 30.1% in series [7]. Further, the figures for the EC50 in series [2], in series [5] and in series [6] were 6.9 µM, 9.9 µM and over 100 µM, respectively. Besides, in series [3], the viability at 48 h, 10 µM stood at 96.9%. The compound also yielded a solubility in series [4] of 0.1 µg/mL (≈ 0.285 µM).
In the case of `O=C1N=C(Nc2ccccc2)S/C1=C/c1ccc(N2CCOCC2)cc1`, the viability at 10 µM in series [1] turned out to be 96.1%; in series [7], 77.5%. In addition, the concentration for a half-maximal effect (EC50) in series [2], in series [5] and in series [6] was over 100 µM throughout. Also, the viability at 48 h, 10 µM in series [3] is 97.4%. Also, in series [4], the solubility was 0.1 µg/mL (≈ 0.274 µM).
In the case of `CN1CCN(c2ccc(/C=C3/SC(Nc4ccccc4)=NC3=O)cc2)CC1`, the viability at 10 µM in series [1] was 13.9%; in series [7], 11.3%. Also, the EC50 worked out at 1.4 µM in series [2], 2.5 µM in series [5] and 6.4 µM in series [6]. Moreover, in series [3], the viability at 48 h, 10 µM was found to be 93.8%. Moreover, the solubility in series [4] was 0.35 µg/mL (≈ 0.925 µM).
In the case of `CCN(CC)c1ccc(/C=C2/SC(Nc3ccc(O)cc3)=NC2=O)cc1`, the viability at 10 µM in series [1] turned out to be 94.3%; in series [7], 48.2%. Also, the viability at 48 h, 10 µM in series [3] came to 93.7%.
Consider `O=C1N=C(Nc2ccc(O)cc2)S/C1=C/c1ccc(N2CCOCC2)cc1`, for which the viability at 10 µM in series [1] is 88.9%; in series [7] it was over 100%. Besides, in series [3], the viability at 48 h, 10 µM amounted to 92.8%. In series [4], this compound displayed a solubility at 18 h of 0.19 µg/mL (≈ 0.498 µM).
As for `CN1CCN(c2ccc(/C=C3/SC(Nc4ccc(O)cc4)=NC3=O)cc2)CC1`, the viability at 10 µM in series [1] and in series [7] was over 100% in each case. In series [3], the viability at 48 h, 10 µM worked out at 94.3%. In series [4], this compound had a solubility at 18 h of 0.01 µg/mL (≈ 0.0253 µM).
Turning to `O=C1N=C(Nc2ccc(O)cc2)S/C1=C/c1ccc(N2CCNCC2)cc1`, the results for the viability at 10 µM in series [1] and in series [7] were 83.9% and 85.5%, respectively. Also, in series [3], the viability at 48 h, 10 µM stood at 98.9%. In series [4], this compound came in with a solubility at 18 h of 13.9 µg/mL (≈ 36.5 µM).
With `CCN(CC)c1ccc(/C=C2/SC(Nc3ccccc3Cl)=NC2=O)cc1`, the values for the viability at 10 µM in series [1] and in series [7] were 25.1% and 29.5%, respectively. The viability at 48 h, 10 µM in series [3] amounted to 85%. The compound also yielded a solubility at 18 h in series [4] of 0.01 µg/mL (≈ 0.0259 µM).
The like results for `O=C1N=C(Nc2ccccc2Cl)S/C1=C/c1ccc(N2CCOCC2)cc1` were, in that order, 48.2%, 41.4%, 94.2% and 0.05 µg/mL (≈ 0.125 µM).
The like results for `CN1CCN(c2ccc(/C=C3/SC(Nc4ccccc4Cl)=NC3=O)cc2)CC1` were, in that order, 98.2%, 52.7%, 96% and 0.43 µg/mL (≈ 1.04 µM).
The like results for `O=C1N=C(Nc2ccccc2Cl)S/C1=C/c1ccc(N2CCNCC2)cc1` were, in that order, 98.1%, 77.4%, 99.3% and 0.14 µg/mL (≈ 0.351 µM).
For the compound `CN(C)c1ccc(/C=C2/SC(Nc3ccc(Oc4ccccc4)cc3)=NC2=O)cc1`, the figures for the viability at 10 µM in series [1] and in series [7] were over 100% and 88.2%, respectively. Also, in series [3], the viability at 48 h, 10 µM was 100%. The solubility at 18 h in series [4] was determined as 0.01 µg/mL (≈ 0.0241 µM).
In the case of `CCN(CC)c1ccc(/C=C2/SC(Nc3ccc(Oc4ccccc4)cc3)=NC2=O)cc1`, the viability at 10 µM in series [1] is over 100%; in series [7], 64.6%. In addition, the viability at 48 h, 10 µM in series [3] is over 100%.
In the case of `O=C1N=C(Nc2ccc(Oc3ccccc3)cc2)S/C1=C/c1ccc(N2CCOCC2)cc1`, the viability at 10 µM was 72.6% in series [1] and 46.8% in series [7]. Besides, the viability at 48 h, 10 µM in series [3] worked out at 98%. Further, in series [4], the solubility at 18 h was 0.1 µg/mL (≈ 0.219 µM).
The corresponding values for `CN1CCN(c2ccc(/C=C3/SC(Nc4ccc(Oc5ccccc5)cc4)=NC3=O)cc2)CC1` are 46.7%, 49.8%, 90.9% and 0.1 µg/mL (≈ 0.212 µM).
For the compound `O=C1N=C(Nc2ccc(Oc3ccccc3)cc2)S/C1=C/c1ccc(N2CCNCC2)cc1`, the results for the viability at 10 µM in series [1] and in series [7] were 49.3% and 45.4%, respectively. Also, in series [3], the viability at 48 h, 10 µM was found to be 82.9%. This compound showed a solubility at 18 h in series [4] of 0.1 µg/mL (≈ 0.219 µM).
The corresponding values for `CCN(CC)c1ccc(/C=C2/SC(Nc3ccccc3C)=NC2=O)cc1` are 8.3%, 24.6%, 80.6% and 0.2 µg/mL (≈ 0.547 µM).
The corresponding values for `Cc1ccccc1NC1=NC(=O)/C(=C\c2ccc(N3CCOCC3)cc2)S1` are 43.8%, 70.2%, 80.8% and 0.78 µg/mL (≈ 2.06 µM).
On to `Cc1ccccc1NC1=NC(=O)/C(=C\c2ccc(N3CCN(C)CC3)cc2)S1`, for which the viability at 10 µM came to 88.6% in series [1] and 34.3% in series [7]. For the same compound, the viability at 48 h, 10 µM in series [3] was 80.2%. For the same compound, the solubility at 18 h in series [4] amounted to 0.89 µg/mL (≈ 2.27 µM).
The corresponding values for `Cc1ccccc1NC1=NC(=O)/C(=C\c2ccc(N3CCNCC3)cc2)S1` are 65.1%, 50.1%, 62.8% and 3.83 µg/mL (≈ 10.1 µM).
In the case of `CN(C)c1ccc(/C=C2/SC(N(c3ccccc3)c3ccccc3)=NC2=O)cc1`, the EC50 in series [2], in series [5] and in series [6] was over 100 µM throughout.
In the case of `CCN(CC)c1ccc(/C=C2/SC(N(c3ccccc3)c3ccccc3)=NC2=O)cc1`, the EC50 in series [2], in series [5] and in series [6] was over 100 µM each time. In addition, the solubility in series [4] is 0.01 µg/mL (≈ 0.0234 µM).
Regarding `O=C1N=C(N(c2ccccc2)c2ccccc2)S/C1=C/c1ccc(N2CCOCC2)cc1`, the EC50 in series [2], in series [5] and in series [6] was over 100 µM each time. The compound also registered a solubility in series [4] of 0.01 µg/mL (≈ 0.0226 µM).
On to `CN1CCN(c2ccc(/C=C3/SC(N(c4ccccc4)c4ccccc4)=NC3=O)cc2)CC1`, for which the EC50 in series [2], in series [5] and in series [6] was over 100 µM each time. The compound also came in with a solubility in series [4] of 0.11 µg/mL (≈ 0.242 µM).
Take `O=C1N=C(N(c2ccccc2)c2ccccc2)S/C1=C/c1ccc(N2CCNCC2)cc1`: the EC50 in series [2], in series [5] and in series [6] was over 100 µM in each case. The solubility in series [4] was found to be 0.15 µg/mL (≈ 0.34 µM).
As for `CN(C)c1ccc(/C=C2/SC(N(C)c3ccccc3)=NC2=O)cc1`, the EC50 in series [2] is 0.08 µM; in series [5], 0.16 µM; in series [6] it was over 100 µM. The same compound returned a solubility in series [4] of 0.5 µg/mL (≈ 1.48 µM).
The like results for `CCN(CC)c1ccc(/C=C2/SC(N(C)c3ccccc3)=NC2=O)cc1` were, in that order, 0.28 µM, 0.43 µM, over 100 µM and 0.01 µg/mL (≈ 0.0274 µM).
The corresponding values for `CN(C1=NC(=O)/C(=C\c2ccc(N3CCOCC3)cc2)S1)c1ccccc1` are 8.9 µM, 2.9 µM, over 100 µM and 5.06 µg/mL (≈ 13.3 µM).
The like results for `CN1CCN(c2ccc(/C=C3/SC(N(C)c4ccccc4)=NC3=O)cc2)CC1` were, in that order, over 100 µM, over 100 µM, over 100 µM and 18.91 µg/mL (≈ 48.2 µM).
Regarding `CN(C1=NC(=O)/C(=C\c2ccc(N3CCNCC3)cc2)S1)c1ccccc1`, the half-maximal effective concentration (EC50) in series [2], in series [5] and in series [6] was over 100 µM throughout. For the same compound, in series [4], the solubility was 3.89 µg/mL (≈ 10.3 µM).
In turn, `CCCSc1ccc2nc(NC(=O)OC)[nH]c2c1` [ALBENDAZOLE] had a solubility at 18 h in series [4] of 2.3 µg/mL (≈ 8.67 µM).
For `NC(=O)N1c2ccccc2C=Cc2ccccc21` [CARBAMAZEPINE], the solubility in series [4] turned out to be 22 µg/mL (≈ 93.1 µM).
On the same count and under the same terms, as for `CNC(=C[N+](=O)[O-])NCCSCc1ccc(CN(C)C)o1` [RANITIDINE], the figure is 33.7 µg/mL (≈ 107 µM).
